Experimental data published in ChEMBL document CHEMBL1151458, “Comparative analysis of the bactericidal activities of amphibian peptide analogues against multidrug-resistant nosocomial bacterial strains” (2008).
Calls of active or inactive are those of the source. The calls are words filed in the database; no cut-off is given here.

Key:
Pseudomonas aeruginosa [1] = assay: Bactericidal activity against Pseudomonas aeruginosa isolate 2 with AMP-CFZ-CIP-CTX-CXM-GEN-LVX-IPM-MEM-SXT-TET resistance phenotype assessed as concentration required for >= 3 log10 CFU/ml reduction in viable bacteria in sodium phosphate buffer at pH 7.4 after 1.5 hrs by liquid microdilution assay; type: functional
Summary of the method: (§1)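 Clinical multidrug-resistant isolates grown to mid-log in tryptone soy broth and stored frozen. Exponential cells resuspended in 10 mM sodium phosphate buffer, pH 7.4, at 1 × 10^7 CFU/ml; 10 μl incubated with graded peptide concentrations in 100 μl at 37°C for 1.5 h. Plated on tryptone soy agar, CFU read after 24 h at 37°C. Peptide stocks in 20% ethanol.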

Pseudomonas aeruginosa [2] = assay: Bactericidal activity against Pseudomonas aeruginosa isolate 3 with AMP-CFZ-CTX-CIP-GEN-IPM-LVX-SXT-TET-TOB resistance phenotype assessed as concentration required for >= 3 log10 CFU/ml reduction in viable bacteria in sodium phosphate buffer at pH 7.4 after 1.5 hrs by liquid microdilution assay; type: functional; summary of the method: as §1
Enterococcus faecium [3] = assay: Bactericidal activity against Enterococcus faecium isolate 3 with AMP-CIP-CTX-ERY-GEN-LVX-SXT-TEC-VAN resistance phenotype assessed as concentration required for >= 3 log10 CFU/ml reduction in viable bacteria in 20% heat-inactivated human serum after 1.5 hrs by liquid microdilution assay; type: functional
Summary of the method: (§2)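 The buffer microdilution kill assay (1 × 10^7 CFU/ml mid-log cells, 10 μl in 100 μl, 37°C, 1.5 h, CFU on tryptone soy agar after 24 h) with serum added to 20% or 40% final. Serum was pooled from five healthy donors, clotted at room temperature, spun at 300 × g and heat-inactivated at 56°C for 30 min.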

Staphylococcus aureus [4] = assay: Bactericidal activity against Staphylococcus aureus isolate 1 with AMC-AMP-CIP-ERY-GEN-OXA-RIF resistance phenotype assessed as concentration required for >= 3 log10 CFU/ml reduction in viable bacteria in 20% heat-inactivated human serum after 1.5 hrs by liquid microdilution assay; type: functional; summary of the method: as §2
[5] = tested on: Stenotrophomonas maltophilia; assay: Bactericidal activity against Stenotrophomonas maltophilia isolate 2 with AMK-CIP-CTX-IPM-MEM-SAM-TZP resistance phenotype assessed as concentration required for >= 3 log10 CFU/ml reduction in viable bacteria in 20% heat-inactivated human serum after 1.5 hrs by liquid microdilution assay; type: functional; summary of the method: as §2
Acinetobacter baumannii [6] = assay: Bactericidal activity against Acinetobacter baumannii isolate 3 with AMP-AMC-CFZ-CIP-IPM-SXT-TET-TOB resistance phenotype assessed as concentration required for >= 3 log10 CFU/ml reduction in viable bacteria in 20% heat-inactivated human serum after 1.5 hrs by liquid microdilution assay; type: functional; summary of the method: as §2
Pseudomonas aeruginosa [7] = assay: Bactericidal activity against Pseudomonas aeruginosa isolate 1 with AMP-CFZ-CIP-CTX-CXM-GEN-LVX-SXT-TET resistance phenotype assessed as concentration required for >= 3 log10 CFU/ml reduction in viable bacteria in 20% heat-inactivated human serum after 1.5 hrs by liquid microdilution assay; type: functional; summary of the method: as §2
Staphylococcus aureus [8] = assay: Antimicrobial activity against Staphylococcus aureus isolate 1 with AMC-AMP-CIP-ERY-GEN-OXA-RIF resistance phenotype at twofold the bactericidal concentration within 30 mins; type: functional, organism-based
Summary of the method: (§3)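 Time-kill in 10 mM sodium phosphate buffer, pH 7.4: 1 × 10^7 CFU/ml mid-log clinical isolate (10 μl) exposed at 37°C to peptide at the 1.5-h bactericidal concentration or twofold that, in 100 μl. Samples taken from 2 min onward, plated on tryptone soy agar, CFU counted after 24 h at 37°C. Killing taken as ≥3 log10 CFU/ml drop.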

[9] = tested on: Stenotrophomonas maltophilia; assay: Antimicrobial activity against Stenotrophomonas maltophilia isolate 2 with AMK-CIP-CTX-IPM-MEM-SAM-TZP resistance phenotype assessed as assessed as time to kill at twofold bactericidal concentration; type: functional; summary of the method: as §3
Acinetobacter baumannii [10] = assay: Antimicrobial activity against Acinetobacter baumannii isolate 3 with AMP-AMC-CFZ-CIP-IPM-SXT-TET-TOB resistance phenotype assessed as time to kill at bactericidal concentration; type: functional; summary of the method: as §3
Pseudomonas aeruginosa [11] = assay: Antimicrobial activity against Pseudomonas aeruginosa isolate 1 with AMP-CFZ-CIP-CTX-CXM-GEN-LVX-SXT-TET resistance phenotype at bactericidal concentration after 30 mins by time kill assay; type: functional, organism-based; summary of the method: as §3
Pseudomonas aeruginosa [12] = assay: Antimicrobial activity against Pseudomonas aeruginosa isolate 1 with AMP-CFZ-CIP-CTX-CXM-GEN-LVX-SXT-TET resistance phenotype at twofold bactericidal concentration after 10 to 30 mins by time kill assay; type: functional, organism-based; summary of the method: as §3
Enterococcus faecium [13] = assay: Antimicrobial activity against Enterococcus faecium isolate 3 with AMP-CIP-CTX-ERY-GEN-LVX-SXT-TEC-VAN resistance phenotype assessed as time to kill at bactericidal concentration; type: functional; summary of the method: as §3
Enterococcus faecium [14] = assay: Antimicrobial activity against Enterococcus faecium isolate 3 with AMP-CIP-CTX-ERY-GEN-LVX-SXT-TEC-VAN resistance phenotype assessed as time to kill at twofold the bactericidal concentration; type: functional, organism-based; summary of the method: as §3
Enterococcus faecium [15] = assay: Bactericidal activity against Enterococcus faecium isolate 3 with AMP-CIP-CTX-ERY-GEN-LVX-SXT-TEC-VAN resistance phenotype assessed as concentration required for >= 3 log10 CFU/ml reduction in viable bacteria in sodium phosphate buffer at pH 7.4 after 1.5 hrs by liquid microdilution assay; type: functional; summary of the method: as §1
Enterococcus faecium [16] = assay: Bactericidal activity against Enterococcus faecium isolate 5 with AMP-AMC-CIP-CLI-ERY-GEN-KAN-LVX-SXT-TEC-VAN resistance phenotype assessed as concentration required for >= 3 log10 CFU/ml reduction in viable bacteria in sodium phosphate buffer at pH 7.4 after 1.5 hrs by liquid microdilution assay; type: functional; summary of the method: as §1
Enterococcus faecium [17] = assay: Bactericidal activity against Enterococcus faecium isolate 6 with AMP-AMC-CLI-CRO-CTX-CIP-ERY-GEN-KAN-LVX-SXT-VAN resistance phenotype assessed as concentration required for >= 3 log10 CFU/ml reduction in viable bacteria in sodium phosphate buffer at pH 7.4 after 1.5 hrs by liquid microdilution assay; type: functional; summary of the method: as §1
Staphylococcus aureus [18] = assay: Bactericidal activity against Staphylococcus aureus isolate 1 with AMC-AMP-CIP-ERY-GEN-OXA-RIF resistance phenotype assessed as concentration required for >= 3 log10 CFU/ml reduction in viable bacteria in sodium phosphate buffer at pH 7.4 after 1.5 hrs by liquid microdilution assay; type: functional; summary of the method: as §1
Staphylococcus aureus [19] = assay: Bactericidal activity against Staphylococcus aureus isolate 2 with AMC-AMP-CIP-ERY-GEN-LVX-OXA-RIF-TET resistance phenotype assessed as concentration required for >= 3 log10 CFU/ml reduction in viable bacteria in sodium phosphate buffer at pH 7.4 after 1.5 hrs by liquid microdilution assay; type: functional; summary of the method: as §1
Staphylococcus aureus [20] = assay: Bactericidal activity against Staphylococcus aureus isolate 3 with AMC-AMP-CIP-ERY-GEN-LVX-OXA resistance phenotype assessed as concentration required for >= 3 log10 CFU/ml reduction in viable bacteria in sodium phosphate buffer at pH 7.4 after 1.5 hrs by liquid microdilution assay; type: functional; summary of the method: as §1
[21] = tested on: Stenotrophomonas maltophilia; assay: Bactericidal activity against Stenotrophomonas maltophilia isolate 1 with AMK-CIP-CTX-IPM-MEM-SAM-TZP resistance phenotype assessed as concentration required for >= 3 log10 CFU/ml reduction in viable bacteria in sodium phosphate buffer at pH 7.4 after 1.5 hrs by liquid microdilution assay; type: functional; summary of the method: as §1
[22] = tested on: Stenotrophomonas maltophilia; assay: Bactericidal activity against Stenotrophomonas maltophilia isolate 2 with AMK-CIP-CTX-IPM-MEM-SAM-TZP resistance phenotype assessed as concentration required for >= 3 log10 CFU/ml reduction in viable bacteria in sodium phosphate buffer at pH 7.4 after 1.5 hrs by liquid microdilution assay; type: functional; summary of the method: as §1
[23] = tested on: Stenotrophomonas maltophilia; assay: Bactericidal activity against Stenotrophomonas maltophilia isolate 4 with AMK-CAZ-CIP-FEP-IPM-SAM-TZP resistance phenotype assessed as concentration required for >= 3 log10 CFU/ml reduction in viable bacteria in sodium phosphate buffer at pH 7.4 after 1.5 hrs by liquid microdilution assay; type: functional; summary of the method: as §1
Acinetobacter baumannii [24] = assay: Bactericidal activity against Acinetobacter baumannii isolate 1 with AMP-AMC-CFZ-CIP-IPM-LVX-PIP-SXT-TET resistance phenotype assessed as concentration required for >= 3 log10 CFU/ml reduction in viable bacteria in sodium phosphate buffer at pH 7.4 after 1.5 hrs by liquid microdilution assay; type: functional; summary of the method: as §1
Acinetobacter baumannii [25] = assay: Bactericidal activity against Acinetobacter baumannii isolate 2 with AMP-CFZ-CIP-LVX-PIP-SXT resistance phenotype assessed as concentration required for >= 3 log10 CFU/ml reduction in viable bacteria in sodium phosphate buffer at pH 7.4 after 1.5 hrs by liquid microdilution assay; type: functional; summary of the method: as §1
Acinetobacter baumannii [26] = assay: Bactericidal activity against Acinetobacter baumannii isolate 3 with AMP-AMC-CFZ-CIP-IPM-SXT-TET-TOB resistance phenotype assessed as concentration required for >= 3 log10 CFU/ml reduction in viable bacteria in sodium phosphate buffer at pH 7.4 after 1.5 hrs by liquid microdilution assay; type: functional; summary of the method: as §1
Pseudomonas aeruginosa [27] = assay: Bactericidal activity against Pseudomonas aeruginosa isolate 1 with AMP-CFZ-CIP-CTX-CXM-GEN-LVX-SXT-TET resistance phenotype assessed as concentration required for >= 3 log10 CFU/ml reduction in viable bacteria in sodium phosphate buffer at pH 7.4 after 1.5 hrs by liquid microdilution assay; type: functional; summary of the method: as §1

H-LLPIVGNLLKSLL-NH2 was tested, and the Activity (Pseudomonas aeruginosa [1]) was 48 µM, the Activity (Pseudomonas aeruginosa [2]) was 48 µM and the Activity (Enterococcus faecium [3]) was 48 µM. For the same substance, the Activity (Staphylococcus aureus [4]) was 96 µM, the Activity [5] was 192 µM and the Activity (Acinetobacter baumannii [6]) was 192 µM. For the same substance, the Activity (Pseudomonas aeruginosa [7]) was 192 µM, the Activity (Staphylococcus aureus [8]) was “Active” and the Time [9] was 2 min. The Time (Acinetobacter baumannii [10]) was “>=30 min”, the Activity (Pseudomonas aeruginosa [11]) was “inactive” and the Activity (Pseudomonas aeruginosa [12]) was “Active”. For the same substance, the Time (Enterococcus faecium [13]) was 5 min, the Activity (Enterococcus faecium [14]) was “inactive” and the Activity (Enterococcus faecium [15]) was 12 µM. The Activity (Enterococcus faecium [16]) was 12 µM, the Activity (Enterococcus faecium [17]) was 12 µM and the Activity (Staphylococcus aureus [18]) was 48 µM. For the same substance, the Activity (Staphylococcus aureus [19]) was 48 µM, the Activity (Staphylococcus aureus [20]) was 12 µM and the Activity [21] was 24 µM. The Activity [22] was 3 µM, the Activity [23] was 48 µM and the Activity (Acinetobacter baumannii [24]) was 24 µM. It also gave an Activity (Acinetobacter baumannii [25]) of 6 µM, an Activity (Acinetobacter baumannii [26]) of 6 µM and an Activity (Pseudomonas aeruginosa [27]) of 48 µM.
